Bioassay records deposited in PubChem by PCMD.
This is a sample that favours compounds with a hit; in the whole collection about 1.1% have one here.
Yeast eIF2B: eIF2B (yeast) activity modulation | S. cerevisiae eIF2B-epsilon R284H, GCN4-lacZ luminescence | inhibition, % at 25 µM (by protocol) | hit rate 0.91% among 27,000;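 active = mutant luminescence inhibited past about 50% while wild type luminescence and mutant growth stay under set limits, limit read from the data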
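Assay system: yeast eIF2B-epsilon R284H mutant carrying GCN4–beta-galactosidase fusion / Buffer or medium: YPD / Incubation: 16 h growth with compound at 30 °C, 90 min Beta-Glo step / Detection: Beta-Glo luminescence after Z-buffer lysis, growth by 595 nm absorbance / Read-out: % inhibition of reporter signal and growth versus controls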
Yeast tox: Inhibits yeast growth, turbidity readout. S. cerevisiae wild-type growth, A595 turbidity, 16 h. growth inhibition, % at 25 µM (by protocol). AID 685. hit rate 0.3% among 30,000;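 active = mutant and wild-type yeast strains alike exhibit over 30% growth inhibition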
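Schedule: 16 h growth with compound, 30 °C. System: yeast, wild-type or eIF2Bepsilon-R284H mutant. Doses: one dose, 25 µM compound[…]. Buffer or medium: YPD. Signal: turbidity measured as absorbance at 595 nm. Read-out basis: growth inhibition (%) versus cell controls and blanks.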
Of the large screens only hits and unclear results are named; the others gave an inactive call.

O=C(Oc1ccc(N(Cc2cccs2)C2=NS(=O)(=O)c3ccccc32)cc1)c1ccccc1F	none
CCCc1cc(Nc2ccccc2OCC)n2ncnc2n1	none
Cc1ccc(SC/C(O)=C(\C#N)c2nc3ccccc3n2C)cc1	none
COC(=O)c1nn2c(C(F)(F)F)cc(-c3ccc(Br)o3)nc2c1Br	Yeast eIF2B 54.1
Cc1nc(N)c(C#N)c(-c2ccccc2)c1C	none
CCCC1CC(C)(c2csc(Nc3ccc(OCC)cc3)n2)OC1=O (stereo not drawn)	Yeast eIF2B 54.0
CCC1CCCCN1CCNC(=O)CCS(=O)(=O)c1ccc(Br)cc1 (stereo not drawn)	none
